Results from ChEMBL document CHEMBL5058577, “EUbOPEN Chemogenomics Library 2 (Multiplex)” (2022).

Test system: U2OS
Test: Multiplex assay against U2OS
Type: toxicity, cell-based
Conditions: human
In short: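 Hoechst33342, BioTracker Green Microtubule Cytoskeleton Dye, MitoTracker Red and Annexin V Alexa Fluor 680 were added to live cells at seeding, and imaging on a CQ1 microscope at 37°C and 5% CO2 followed compound addition. Gating by CellPathfinder machine learning separated cells into Hoechst high-intensity objects or normal cells, then normal cells into healthy, pyknosed or fragmented nuclei, then pyknosed cells into mitotic or apoptotic. Per cents of healthy-nucleus cells are reported for the tubulin, mitochondrial-mass and membrane-permeability phenotypes.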

[1] = 12 h, 1 µM, compound concentration 1 uM, replicate 1
[2] = 12 h, 1 µM, compound concentration 1 uM, replicate 2
[3] = 12 h, 10 µM, compound concentration 10 uM, replicate 1
[4] = 12 h, 10 µM, compound concentration 10 uM, replicate 2
[5] = 24 h, 1 µM, compound concentration 1 uM, replicate 1
[6] = 24 h, 1 µM, compound concentration 1 uM, replicate 2
[7] = 24 h, 10 µM, compound concentration 10 uM, replicate 1
[8] = 24 h, 10 µM, compound concentration 10 uM, replicate 2
[9] = 48 h, 1 µM, compound concentration 1 uM, replicate 1
[10] = 48 h, 1 µM, compound concentration 1 uM, replicate 2
[11] = 48 h, 10 µM, compound concentration 10 uM, replicate 1
[12] = 48 h, 10 µM, compound concentration 10 uM, replicate 2

## CSc1nc(NC2CCCC2)c([N+](=O)[O-])c(NC2CCCC2)n1 [GS-39783]
[1]
  Population Apoptotic (%): 82%
  Population Fragmented Nuclei (%): 25%
  Population Healthy Nuclei (%): 66%
  Population Hoechst High Intensity Objects (%): 2%
  Population Membrane Permeable-Phenotype (%): 4%
  Population Mitochondria Different-Phenotype (%): 3%
  Population Mitotic Cells (%): 17%
  Population Normal (%): 97%
  Population Pyknosed Nuclei (%): 8%
  Population Tubulin-Different-Phenotype (%): 1%
  Total Cell Count: 209
[2]
  Population Apoptotic (%): 80%
  Population Fragmented Nuclei (%): 18%
  Population Healthy Nuclei (%): 76%
  Population Hoechst High Intensity Objects (%): 3%
  Population Mitochondria Different-Phenotype (%): 0%
  Population Mitotic Cells (%): 20%
  Population Normal (%): 96%
  Population Pyknosed Nuclei (%): 5%
  Total Cell Count: 96
[3]
  Population Apoptotic (%): 88%
  Population Fragmented Nuclei (%): 30%
  Population Healthy Nuclei (%): 63%
  Population Hoechst High Intensity Objects (%): 3%
  Population Membrane Permeable-Phenotype (%): 9%
  Population Mitochondria Different-Phenotype (%): 5%
  Population Mitotic Cells (%): 11%
  Population Normal (%): 96%
  Population Pyknosed Nuclei (%): 5%
  Population Tubulin-Different-Phenotype (%): 4%
  Total Cell Count: 322
[4]
  Population Apoptotic (%): 100%
  Population Fragmented Nuclei (%): 19%
  Population Healthy Nuclei (%): 75%
  Population Hoechst High Intensity Objects (%): 1%
  Population Mitochondria Different-Phenotype (%): 0%
  Population Mitotic Cells (%): 0%
  Population Normal (%): 98%
  Population Pyknosed Nuclei (%): 4%
  Population Tubulin-Different-Phenotype (%): 6%
  Total Cell Count: 145
[5]
  Population Apoptotic (%): 87%
  Population Fragmented Nuclei (%): 22%
  Population Healthy Nuclei (%): 64%
  Population Hoechst High Intensity Objects (%): 2%
  Population Membrane Permeable-Phenotype (%): 2%
  Population Mitochondria Different-Phenotype (%): 1%
  Population Mitotic Cells (%): 12%
  Population Normal (%): 97%
  Population Pyknosed Nuclei (%): 12%
  Population Tubulin-Different-Phenotype (%): 1%
  Total Cell Count: 269
[6]
  Population Apoptotic (%): 84%
  Population Fragmented Nuclei (%): 20%
  Population Healthy Nuclei (%): 68%
  Population Hoechst High Intensity Objects (%): 1%
  Population Membrane Permeable-Phenotype (%): 1%
  Population Mitotic Cells (%): 15%
  Population Normal (%): 98%
  Population Pyknosed Nuclei (%): 11%
  Population Tubulin-Different-Phenotype (%): 0%
  Total Cell Count: 119
[7]
  Population Apoptotic (%): 85%
  Population Fragmented Nuclei (%): 26%
  Population Healthy Nuclei (%): 66%
  Population Hoechst High Intensity Objects (%): 2%
  Population Membrane Permeable-Phenotype (%): 6%
  Population Mitochondria Different-Phenotype (%): 6%
  Population Mitotic Cells (%): 14%
  Population Normal (%): 97%
  Population Pyknosed Nuclei (%): 6%
  Population Tubulin-Different-Phenotype (%): 4%
  Total Cell Count: 341
[8]
  Population Apoptotic (%): 88%
  Population Fragmented Nuclei (%): 18%
  Population Healthy Nuclei (%): 75%
  Population Hoechst High Intensity Objects (%): 3%
  Population Membrane Permeable-Phenotype (%): 9%
  Population Mitochondria Different-Phenotype (%): 2%
  Population Mitotic Cells (%): 11%
  Population Normal (%): 96%
  Population Pyknosed Nuclei (%): 5%
  Population Tubulin-Different-Phenotype (%): 5%
  Total Cell Count: 164
[9]
  Population Apoptotic (%): 88%
  Population Fragmented Nuclei (%): 18%
  Population Healthy Nuclei (%): 70%
  Population Hoechst High Intensity Objects (%): 1%
  Population Membrane Permeable-Phenotype (%): 3%
  Population Mitochondria Different-Phenotype (%): 1%
  Population Mitotic Cells (%): 11%
  Population Normal (%): 98%
  Population Pyknosed Nuclei (%): 11%
  Population Tubulin-Different-Phenotype (%): 1%
  Total Cell Count: 382
[10]
  Population Apoptotic (%): 92%
  Population Fragmented Nuclei (%): 21%
  Population Healthy Nuclei (%): 71%
  Population Hoechst High Intensity Objects (%): 0%
  Population Mitotic Cells (%): 7%
  Population Normal (%): 100%
  Population Pyknosed Nuclei (%): 7%
  Population Tubulin-Different-Phenotype (%): 3%
  Total Cell Count: 185
[11]
  Population Apoptotic (%): 89%
  Population Fragmented Nuclei (%): 23%
  Population Healthy Nuclei (%): 67%
  Population Hoechst High Intensity Objects (%): 2%
  Population Membrane Permeable-Phenotype (%): 5%
  Population Mitochondria Different-Phenotype (%): 1%
  Population Mitotic Cells (%): 10%
  Population Normal (%): 97%
  Population Pyknosed Nuclei (%): 8%
  Population Tubulin-Different-Phenotype (%): 2%
  Total Cell Count: 462
[12]
  Population Apoptotic (%): 85%
  Population Fragmented Nuclei (%): 12%
  Population Healthy Nuclei (%): 81%
  Population Hoechst High Intensity Objects (%): 0%
  Population Membrane Permeable-Phenotype (%): 4%
  Population Mitochondria Different-Phenotype (%): 3%
  Population Mitotic Cells (%): 14%
  Population Normal (%): 99%
  Population Pyknosed Nuclei (%): 6%
  Population Tubulin-Different-Phenotype (%): 3%
  Total Cell Count: 231

## Cl.Cl.OCCOCCN1CCN(C(c2ccccc2)c2ccc(Cl)cc2)CC1 (centres undefined) [HYDROXYZINE HYDROCHLORIDE]
[1]
  Population Apoptotic (%): 60%
  Population Fragmented Nuclei (%): 29%
  Population Healthy Nuclei (%): 61%
  Population Hoechst High Intensity Objects (%): 0%
  Population Membrane Permeable-Phenotype (%): 11%
  Population Mitochondria Different-Phenotype (%): 4%
  Population Mitotic Cells (%): 40%
  Population Normal (%): 99%
  Population Pyknosed Nuclei (%): 9%
  Population Tubulin-Different-Phenotype (%): 7%
  Total Cell Count: 208
[2]
  Population Apoptotic (%): 80%
  Population Fragmented Nuclei (%): 13%
  Population Healthy Nuclei (%): 78%
  Population Hoechst High Intensity Objects (%): 1%
  Population Membrane Permeable-Phenotype (%): 9%
  Population Mitochondria Different-Phenotype (%): 6%
  Population Mitotic Cells (%): 20%
  Population Normal (%): 98%
  Population Pyknosed Nuclei (%): 7%
  Population Tubulin-Different-Phenotype (%): 8%
  Total Cell Count: 139
[3]
  Population Apoptotic (%): 58%
  Population Fragmented Nuclei (%): 20%
  Population Healthy Nuclei (%): 66%
  Population Hoechst High Intensity Objects (%): 1%
  Population Membrane Permeable-Phenotype (%): 9%
  Population Mitochondria Different-Phenotype (%): 10%
  Population Mitotic Cells (%): 41%
  Population Normal (%): 98%
  Population Pyknosed Nuclei (%): 13%
  Population Tubulin-Different-Phenotype (%): 6%
  Total Cell Count: 316
[4]
  Population Apoptotic (%): 88%
  Population Fragmented Nuclei (%): 26%
  Population Hoechst High Intensity Objects (%): 2%
  Population Membrane Permeable-Phenotype (%): 5%
  Population Mitochondria Different-Phenotype (%): 7%
  Population Mitotic Cells (%): 11%
  Population Normal (%): 97%
  Population Pyknosed Nuclei (%): 6%
  Population Tubulin-Different-Phenotype (%): 7%
  Total Cell Count: 141
[5]
  Population Apoptotic (%): 96%
  Population Fragmented Nuclei (%): 25%
  Population Healthy Nuclei (%): 63%
  Population Hoechst High Intensity Objects (%): 1%
  Population Membrane Permeable-Phenotype (%): 8%
  Population Mitochondria Different-Phenotype (%): 4%
  Population Mitotic Cells (%): 4%
  Population Normal (%): 98%
  Population Pyknosed Nuclei (%): 10%
  Population Tubulin-Different-Phenotype (%): 7%
  Total Cell Count: 232
[6]
  Population Apoptotic (%): 77%
  Population Fragmented Nuclei (%): 9%
  Population Healthy Nuclei (%): 77%
  Population Hoechst High Intensity Objects (%): 2%
  Population Membrane Permeable-Phenotype (%): 5%
  Population Mitochondria Different-Phenotype (%): 1%
  Population Mitotic Cells (%): 22%
  Population Normal (%): 97%
  Population Pyknosed Nuclei (%): 12%
  Population Tubulin-Different-Phenotype (%): 1%
  Total Cell Count: 148
[7]
  Population Apoptotic (%): 73%
  Population Fragmented Nuclei (%): 23%
  Population Healthy Nuclei (%): 63%
  Population Hoechst High Intensity Objects (%): 2%
  Population Membrane Permeable-Phenotype (%): 10%
  Population Mitochondria Different-Phenotype (%): 8%
  Population Mitotic Cells (%): 26%
  Population Normal (%): 97%
  Population Pyknosed Nuclei (%): 12%
  Population Tubulin-Different-Phenotype (%): 4%
  Total Cell Count: 359
[8]
  Population Apoptotic (%): 61%
  Population Fragmented Nuclei (%): 31%
  Population Healthy Nuclei (%): 60%
  Population Membrane Permeable-Phenotype (%): 12%
  Population Mitochondria Different-Phenotype (%): 13%
  Population Mitotic Cells (%): 38%
  Population Pyknosed Nuclei (%): 7%
  Population Tubulin-Different-Phenotype (%): 9%
  Total Cell Count: 168
[9]
  Population Apoptotic (%): 89%
  Population Fragmented Nuclei (%): 24%
  Population Healthy Nuclei (%): 62%
  Population Hoechst High Intensity Objects (%): 2%
  Population Membrane Permeable-Phenotype (%): 4%
  Population Mitochondria Different-Phenotype (%): 3%
  Population Mitotic Cells (%): 10%
  Population Normal (%): 97%
  Population Pyknosed Nuclei (%): 13%
  Population Tubulin-Different-Phenotype (%): 4%
  Total Cell Count: 300
[10]
  Population Apoptotic (%): 90%
  Population Fragmented Nuclei (%): 14%
  Population Healthy Nuclei (%): 76%
  Population Membrane Permeable-Phenotype (%): 5%
  Population Pyknosed Nuclei (%): 8%
  Population Tubulin-Different-Phenotype (%): 0%
  Total Cell Count: 230
[11]
  Population Apoptotic (%): 83%
  Population Fragmented Nuclei (%): 17%
  Population Healthy Nuclei (%): 68%
  Population Hoechst High Intensity Objects (%): 2%
  Population Membrane Permeable-Phenotype (%): 8%
  Population Mitochondria Different-Phenotype (%): 6%
  Population Mitotic Cells (%): 16%
  Population Normal (%): 97%
  Population Pyknosed Nuclei (%): 13%
  Population Tubulin-Different-Phenotype (%): 4%
  Total Cell Count: 456
[12]
  Population Fragmented Nuclei (%): 27%
  Population Healthy Nuclei (%): 64%
  Population Hoechst High Intensity Objects (%): 5%
  Population Membrane Permeable-Phenotype (%): 10%
  Population Mitochondria Different-Phenotype (%): 5%
  Population Normal (%): 94%
  Population Pyknosed Nuclei (%): 8%
  Population Tubulin-Different-Phenotype (%): 5%
  Total Cell Count: 231
